This is an account of results in the RNAGym collection of RNA variant scans (doi:10.1002/anie.201605470).

B1: Osa-1-4 twister ribozyme (parent)
chain: CCGCCUAACACUGCCAAUGCCGGUCCCAAGCCCGGAUAAAAGUGGAGGGGGCGG

In this data set the parent is B1. Put plainly: self-cleavage, relative activity (ratio to wild type); higher = more cleavage; co-transcriptional. In short, it runs like this: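 The 48 positions downstream of the cleavage site in a 54-nucleotide Oryza sativa twister ribozyme template were synthesised at 97 % wild-type base and 1 % of each other base. The template was transcribed in vitro at 37 °C for 2 h, with self-cleavage allowed during transcription. Reads with or without upstream sequence after deep sequencing marked cleavage status, and relative activity is fraction cleaved normalised to wild type.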
Turning to CCGCCUAACACUGCCAAUGCGGGGCCCAAGCCCGGAUAAAAGUGGAGGGGGCGG [C21G U24G], the self-cleavage was 0.03.

CCGCCUAACACUGCCAAUGCGGGACCCAAGCCCGGAUAAAAGUGGAGGGGGCGG [C21G U24A]: the self-cleavage came to 0.06.

In the case of CCGCCUAACACUGCCAAUGCGGGCCCCAAGCCCGGAUAAAAGUGGAGGGGGCGG [C21G U24C], the self-cleavage was determined as 0.04.

Consider CCGCCUAACACUGCCAAUGCGGGUACCAAGCCCGGAUAAAAGUGGAGGGGGCGG [C21G C25A], for which the self-cleavage was 0.04.

Consider CCGCCUAACACUGCCAAUGCGGGUUCCAAGCCCGGAUAAAAGUGGAGGGGGCGG [C21G C25U], for which the self-cleavage is 0.05.

With CCGCCUAACACUGCCAAUGCGGGUGCCAAGCCCGGAUAAAAGUGGAGGGGGCGG [C21G C25G], the self-cleavage stood at 0.03.

For CCGCCUAACACUGCCAAUGCGGGUCCCAAGCCAGGAUAAAAGUGGAGGGGGCGG [C21G C33A], the self-cleavage was 0.03.

Turning to CCGCCUAACACUGCCAAUGCGGGUCCCAAGCCGGGAUAAAAGUGGAGGGGGCGG [C21G C33G], the self-cleavage was 0.05.

CCGCCUAACACUGCCAAUGCGGGUCCCAAGCCUGGAUAAAAGUGGAGGGGGCGG [C21G C33U]: the self-cleavage stood at 0.05.

For CCGCCUAACACUGCCAAUCCGGGUCCCAAGCCCGGAUAAAAGUGGAGGGGGCGG [C21G G19C], the self-cleavage was found to be 0.02.

In the case of CCGCCUAACACUGCCAAUACGGGUCCCAAGCCCGGAUAAAAGUGGAGGGGGCGG [C21G G19A], the self-cleavage stood at 0.05.

As to CCGCCUAACACUGCCAAUUCGGGUCCCAAGCCCGGAUAAAAGUGGAGGGGGCGG [C21G G19U], the self-cleavage is 0.03.

For the variant CCGCCUAACACUGCCAAUGCGGGUCCCAAGCCCGGAUAAAAAUGGAGGGGGCGG [C21G G42A], the self-cleavage worked out at 0.05.

Turning to CCGCCUAACACUGCCAAUGCGGGUCCCAAGCCCGGAUAAAACUGGAGGGGGCGG [C21G G42C], the self-cleavage was determined as 0.05.

For CCGCCUAACACUGCCAAUGCGGGUCCCAAGCCCGGAUAAAAUUGGAGGGGGCGG [C21G G42U], the self-cleavage was 0.02.

Regarding CCGCCUAACACUGCCAAUGCGGGUCCCAAGCUCGGAUAAAAGUGGAGGGGGCGG [C21G C32U], the self-cleavage was 0.02.

As for CCGCCUAACACUGCCAAUGCGGGUCCCAAGCGCGGAUAAAAGUGGAGGGGGCGG [C21G C32G], the self-cleavage worked out at 0.06.

As for CCGCCUAACACUGCCAAUGCGGGUCCCAAGCACGGAUAAAAGUGGAGGGGGCGG [C21G C32A], the self-cleavage was found to be 0.03.

On to CCGCCUAACACUGCCAAUGCGGGUCCCAAGCCCGGAUAAAAGUGGAGGGGUCGG [C21G G51U], for which the self-cleavage was determined as 0.06.

CCGCCUAACACUGCCAAUGCGGGUCCCAAGCCCGGAUAAAAGUGGAGGGGACGG [C21G G51A]: the self-cleavage stood at 0.07.

On to CCGCCUAACACUGCCAAUGCGGGUCCCAAGCCCGGAUAAAAGUGGAGGGGCCGG [C21G G51C], for which the self-cleavage was 0.02.

Regarding CCGCCUAACACUGCCAAUGCGGUUCCCAAGCCCGGAUAAAAGUGGAGGGGGCGG [C21G G23U], the self-cleavage was found to be 0.07.

For CCGCCUAACACUGCCAAUGCGGAUCCCAAGCCCGGAUAAAAGUGGAGGGGGCGG [C21G G23A], the self-cleavage amounted to 0.07.

For CCGCCUAACACUGCCAAUGCGGCUCCCAAGCCCGGAUAAAAGUGGAGGGGGCGG [C21G G23C], the self-cleavage amounted to 0.03.

CCGCCUAAGACUGCCAAUGCGGGUCCCAAGCCCGGAUAAAAGUGGAGGGGGCGG [C21G C9G]: the self-cleavage came to 0.07.

As to CCGCCUAAUACUGCCAAUGCGGGUCCCAAGCCCGGAUAAAAGUGGAGGGGGCGG [C21G C9U], the self-cleavage came to 0.04.

For the variant CCGCCUAAAACUGCCAAUGCGGGUCCCAAGCCCGGAUAAAAGUGGAGGGGGCGG [C21G C9A], the self-cleavage amounted to 0.04.

Regarding CCGCCUAAAACUGCCAAUGCUGGUCCCAAGCCCGGAUAAAAGUGGAGGGGGCGG [C21U C9A], the self-cleavage amounted to 0.55.

On to CCGCCUAAGACUGCCAAUGCUGGUCCCAAGCCCGGAUAAAAGUGGAGGGGGCGG [C21U C9G], for which the self-cleavage came to 0.74.

As to CCGCCUAACACUGCCAAUGCGGGUCCCAAGCCCGGAUAAAAGUGGAGGGUGCGG [C21G G50U], the self-cleavage came out at 0.1.

Regarding CCGCCUAACACUGCCAAUGCGGGUCCCAAGCCCGGAUAAAAGUGGAGGGCGCGG [C21G G50C], the self-cleavage amounted to 0.06.

Consider CCGCCUAACACUGCCAAUGCGGGUCCCAAGCCCGGAUAAAAGUGGAGGGAGCGG [C21G G50A], for which the self-cleavage was 0.09.

For CCGCCUAACACGGCCAAUGCGGGUCCCAAGCCCGGAUAAAAGUGGAGGGGGCGG [C21G U12G], the self-cleavage was found to be 0.06.

Regarding CCGCCUAACACCGCCAAUGCGGGUCCCAAGCCCGGAUAAAAGUGGAGGGGGCGG [C21G U12C], the self-cleavage amounted to 0.04.

In the case of CCGCCUAACACAGCCAAUGCGGGUCCCAAGCCCGGAUAAAAGUGGAGGGGGCGG [C21G U12A], the self-cleavage came to 0.08.

For CCGCCUAACACUGCCAAUGCGGGUCCCAAGCCCGGAUAAAAGUAGAGGGGGCGG [C21G G44A], the self-cleavage stood at 0.09.

In the case of CCGCCUAACACUGCCAAUGCGGGUCCCAAGCCCGGAUAAAAGUUGAGGGGGCGG [C21G G44U], the self-cleavage was determined as 0.08.

In the case of CCGCCUAACACUGCCAAUGCGGGUCCCAAGCCCGGAUAAAAGUCGAGGGGGCGG [C21G G44C], the self-cleavage came out at 0.08.

CCGCCUAACACUGCCAAUGCGGGUCCCAAGCCCGGAUAAAAGUGGAGGGGGCGA [C21G G54A]: the self-cleavage stood at 0.07.

CCGCCUAACACUGCCAAUGCGGGUCCCAAGCCCGGAUAAAAGUGGAGGGGGCGC [C21G G54C]: the self-cleavage amounted to 0.07.

Regarding CCGCCUAACACUGCCAAUGCGGGUCCCAAGCCCGGAUAAAAGUGGAGGGGGCGU [C21G G54U], the self-cleavage is 0.11.

On to CCGCCUAACACUGCCAAUGCGGGUCCCAAACCCGGAUAAAAGUGGAGGGGGCGG [C21G G30A], for which the self-cleavage worked out at 0.02.

Take CCGCCUAACACUGCCAAUGCGGGUCCCAACCCCGGAUAAAAGUGGAGGGGGCGG [C21G G30C]: the self-cleavage came out at 0.02.

As to CCGCCUAACACUGCCAAUGCGGGUCCCAAUCCCGGAUAAAAGUGGAGGGGGCGG [C21G G30U], the self-cleavage amounted to 0.02.

As for CCGCCUAACACUGCCAAUGCGUGUCCCAAGCCCGGAUAAAAGUGGAGGGGGCGG [C21G G22U], the self-cleavage stood at 0.5.

For the variant CCGCCUAACACUGCCAAUGCGAGUCCCAAGCCCGGAUAAAAGUGGAGGGGGCGG [C21G G22A], the self-cleavage was 0.49.

For CCGCCUAACACUGCCAAUGCGCGUCCCAAGCCCGGAUAAAAGUGGAGGGGGCGG [C21G G22C], the self-cleavage stood at 0.16.

For CCGCCUAACACUGCCAAUGCGGGUCCCAAGCCCGGAUAAAAGUGGAGGUGGCGG [C21G G49U], the self-cleavage turned out to be 0.02.
